RAD54 inh – blocks human RAD54 Holliday junction branch migration; FAM/BHQ fluorescence; AID 602329; 360,000 tested, 0.14% active; inhibition, % at 10.4 µM;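 active = mean normalized replicate activity at least 40 and at least half of replicates scoring 40 or more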;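 note: 0% = median of neutral control wells and 100% = median of positive control wells; inhibitors cause a drop in the FAM fluorescence signal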
Cneo AK release – Cryptococcus neoformans lysis via adenylate kinase release; AID 651654; 360,000 tested, 0.2% active; lysis activity, % at 15 µM; C. neoformans lysis, adenylate kinase release luminescence, 4 h; normalised: neutral wells 0, clomiphene wells 100;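 active = mean lysis activity across replicates of at least 80%, whatever share of replicates individually reach that level; inactive = mean lysis activity below 80%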
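Material: C. neoformans cells | Amount: Yeast cell density of 5 × 10^6 cells/mL | Medium: Fresh YPD growth medium | Dosing: Single dose | Times: Static 4 h at 37 °C with compound, 1 h detection | Detection: AK luminescence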
Ecoli rRNA inh – inhibitors of bacterial rRNA selective over humanized ribosomes | E. coli WT GFP vs humanized-ribosome RFP mutants, fluorescence, 24 h; hits give low values; DMSO median 0, no signal -100 | GFP signal change (wild-type ribosome), % (test concentration not listed) | 350,000 tested, 1.6% active | AID 720706;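 active = significant combined selectivity score with lowered wild-type GFP, culture density cut under 30%, mutant RFP and density less affected; inactive = any of these conditions unmet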
RAD52 anneal inh – blocks human RAD52 DNA annealing | P43351 | recombinant RAD52 DNA annealing, FRET fluorescence | inhibition, % at 18.7 µM | 360,000 tested, 0.46% active | AID 651710;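 active = every replicate showing at least 50% inhibition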
Target sequence (P43351 whole entry, looked up): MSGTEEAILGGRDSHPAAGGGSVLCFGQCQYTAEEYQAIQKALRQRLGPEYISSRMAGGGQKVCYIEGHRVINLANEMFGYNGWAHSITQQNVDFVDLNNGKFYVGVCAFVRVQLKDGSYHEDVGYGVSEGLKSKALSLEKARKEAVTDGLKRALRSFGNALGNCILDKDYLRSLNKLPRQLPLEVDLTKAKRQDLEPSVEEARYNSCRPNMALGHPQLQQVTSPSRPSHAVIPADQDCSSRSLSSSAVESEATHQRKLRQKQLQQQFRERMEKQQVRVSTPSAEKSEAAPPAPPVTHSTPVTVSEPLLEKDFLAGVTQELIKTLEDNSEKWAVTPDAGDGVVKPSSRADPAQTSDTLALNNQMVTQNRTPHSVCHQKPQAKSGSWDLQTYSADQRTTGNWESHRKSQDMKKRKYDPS
PglD inh – blocks C. jejuni PglD acetyltransferase activity; purified PglD enzyme, DTNB colorimetric CoA detection; inhibition, % at 12.5 µM; 360,000 tested, 0.098% active; in the data active = inhibition above about 16%, passing the limit was not always enough
* = called active by the depositor; . = no result given; ! = not confirmed by another sample. Sampled rows, rich in hits. Any-hit rate of the full collection: about 1.9%.

SMILES | RAD54 inh | Cneo AK release | Ecoli rRNA inh | RAD52 anneal inh | PglD inh
Cc1cccc(-c2ccc(C3[C@@H]4CN(Cc5cccc(F)c5)C[C@H]3N4)cc2)c1 (some centres not stated) | . | . | -56 | . | .
O=C(NCCCN1CCCC1=O)c1cc(-c2ccc(F)cc2)nc2ccccc12 | 7 | 1 | -20* | -11 | 4
CC(=O)Nc1ccc2c(c1)C(=O)N(C)C[C@H](C)[C@H](CN(C)C(=O)OC(C)(C)C)O2 | . | . | -4 | . | .
CN1CCN(C(=O)C[C@@H]2CC[C@H]3[C@@H](COC[C@H](O)CN3C(=O)Cc3ccccc3)O2)CC1 | -3 | 94* | 3 | 1 | -45
O=C(C[C@@H]1C[C@H]2c3cc(NC(=O)NC4CCCC4)ccc3O[C@H]2[C@H](CO)O1)NCCN1CCCCC1 | 7 | 3 | 2 | -1 | 0
O=C(NCCc1c[nH]c2ccccc12)/C(=C/c1cccnc1)NC(=O)c1cccs1 | . | . | -28* | -23 | .
COCC(=O)Nc1ccc2c(c1)[C@H]1C[C@H](CC(=O)NCc3cccnc3)O[C@@H](CO)[C@H]1O2 | 11 | 1 | 3 | 10 | 0
Fc1ccccc1-c1nc(NCCCN2CCOCC2)c2ccccc2n1 | . | . | -1 | -3 | .
O=C(O)c1ccc(NCc2cccnc2)c([N+](=O)[O-])c1 | -5 | 1 | 16 | -2 | -4
C[C@H](CO)N1C[C@H](C)[C@H](CN(C)Cc2cccnc2)Oc2ncc(C#CC3(O)CCCC3)cc2C1=O | -1 | 98* | 2 | 5 | -10
O=C(N/N=C/c1cccnc1)c1ccccc1NS(=O)(=O)c1cccs1 | 0 | 2 | -30* | -9 | .
O=C(COc1ccc(Cl)cc1)Nc1nnc(-c2ccco2)o1 | . | . | -35* | -18 | .
CC(C)COc1ccc(C(=O)NC(Cc2c[nH]c3ccccc23)C(=O)NN)cc1 (configuration not stated) | . | . | -35* | -9 | .
CC(C)NC(=O)Nc1ccc2c(c1)C(=O)N([C@@H](C)CO)C[C@H](C)[C@@H](CN(C)Cc1ccc3c(c1)OCO3)OCCCC[C@@H](C)O2 | 7 | 102* | 4 | 10 | 1
C[C@H](NC(=O)[C@H]1[C@H](CO)[C@H]2Cn3c(ccc(C4=CCCC4)c3=O)[C@H]2N1C)c1ccccc1 | -3 | 5 | -2 | -45 | -3
COc1ccc2c3c([nH]c2c1)[C@@H](CO)N(C(=O)c1ccccn1)CC31CN(S(C)(=O)=O)C1 | . | . | 4 | -3 | .
O=[N+]([O-])c1ccccc1-c1ccc(CN2CCN(c3ccccc3)CC2)o1 | -9 | 0 | -36* | -15 | 9
N#Cc1ccc(C(=O)N2CCC3CC2c2cc(-c4ccc(F)cc4)ccc23)cc1 (configuration not stated) | -15 | 5 | -26* | -9 | 3
CCN(c1ccccc1)S(=O)(=O)c1ccc(OC)c(NC(=O)c2ccccc2OC)c1 | 0 | -3 | 2 | -8 | 9
CNC[C@H]1Oc2ccc(NS(C)(=O)=O)cc2C(=O)N(C)C[C@@H]1C | . | . | 0 | . | .
CCCCCCCC[n+]1cccc(C(=O)N(CC)CC)c1 | . | . | . | 3 | .
O=C(Nc1cccc(F)c1)N1C[C@@H]2N[C@H](C1)C2c1ccc(-c2ccc(F)cc2)cc1 (some centres not stated) | . | . | -59 | 51* | .
O=C(NCc1ccc(Cl)cc1)c1cccc(S(=O)(=O)N2CCCC2)c1 | -11 | 1 | -19* | -16 | 1
O=C(O)c1cc(=O)c2ccccc2[nH]1 | -3 | 0 | . | -8 | -3
C[C@H](CO)N1C[C@H](C)[C@H](CN(C)C)Oc2ccc(NC(=O)CCCCCC(=O)Nc3ccccc3N)cc2C1=O | . | . | 3 | -6 | .
SMILES | RAD54 inh | Cneo AK release | Ecoli rRNA inh | RAD52 anneal inh | PglD inh
CC(C)(C)N(Cc1ccccc1)C(=O)CN1C(=O)c2ccccc2C1=O | -22 | 0 | 4 | 7 | 0
O=C(NC1CCC1)[C@H]1[C@H](CO)[C@H]2Cn3c(ccc(-c4ccccc4)c3=O)[C@@H]1N2 | -2 | -1 | 1 | 4 | 1
C[C@@H]1CCCCO[C@@H](CN(C)Cc2ccc3c(c2)OCO3)[C@H](C)CN([C@@H](C)CO)C(=O)c2cc(NC(=O)Nc3ccc(C(F)(F)F)cc3)ccc2O1 | 7 | 4 | 4 | 51* | 0
Cc1ccccc1C(=O)NNC(=O)Cc1cccc2ccccc12 | -3 | -4 | -41* | -14 | 1
COc1ccc(S(=O)(=O)Nc2ccc3c(c2)C(=O)N([C@H](C)CO)C[C@H](C)[C@@H](CN(C)S(=O)(=O)c2ccc(OC)cc2)OCCCC[C@H](C)O3)cc1 | -15 | 0 | -5 | . | 1
C/C(=N\NC(=O)c1cc2ccccc2cc1O)c1ccc(C)o1 | -1 | 0 | 7 | -15 | -2
Cc1ccc(-n2c(CCC(=O)O)ccc2-c2cccs2)cc1 | -16 | -3 | -28* | -18 | -1
O=C1C[C@@](C(=O)NCCN2CCOCC2)(c2ccc([N+](=O)[O-])cc2)[C@@H](c2ccc(CO)cc2I)N1CC12CC3CC(CC(C3)C1)C2 | -11 | 10 | . | 58* | -3
CCN1[C@@H]2Cn3c(ccc(-c4ccccc4OC)c3=O)[C@H]1[C@@H](C(=O)N1CCOCC1)[C@@H]2CO | 3 | 50 | 2 | 7 | 0
O=C(C[C@H]1CC[C@@H]2[C@H](COC[C@H](O)CN2Cc2cc(F)ccc2F)O1)N[C@@H]1CCN(Cc2ccccc2)C1 | 9 | 2 | 1 | 3 | -1
O=C(N[C@@H]1CC[C@H](CCn2cc(C3(O)CCCC3)nn2)O[C@@H]1CO)C1CCCC1 | -1 | -1 | 1 | 11 | -2
O=C(NCCCCc1ccccc1)c1cccc(NC(=O)C2CCCCC2)c1 | -6 | 1 | -30* | -2 | 1
O=C(C[C@H]1C=C[C@@H](NC(=O)CC2CC2)[C@@H](CO)O1)NCC(F)(F)F | -5 | 50 | 2 | 1 | 1
COc1cc(/C=N/NC(=O)c2[nH]nc3c2CCc2ccccc2-3)ccc1O | -1 | -2 | -20* | -8 | 0
Cc1cccc(S(=O)(=O)NC(=O)C2(C)CCN2C(=O)c2ccccc2CCc2ccccc2)c1 (configuration not stated) | 8 | 0 | -50* | -11 | -4
CCOC(=O)c1c(C)n(-c2ccc(C)cc2)c2ccc(O)c(CN(C)C)c12 | 37 | 4 | -29 | 43 | -1
C[C@@H]1CN([C@H](C)CO)C(=O)c2cc(NS(C)(=O)=O)ccc2O[C@@H](C)CCCCO[C@@H]1CN(C)Cc1ccccc1 | 0 | 0 | 5 | 18 | 1
COc1ccc(CN(C)C[C@@H]2OCCCC[C@H](C)Oc3ccc(NS(=O)(=O)c4ccc(Cl)cc4)cc3C(=O)N([C@H](C)CO)C[C@H]2C)cc1 | 2 | 2 | -33 | 57* | 1
C[C@@H]1CN([C@@H](C)CO)C(=O)c2cc(NS(=O)(=O)c3ccc(Cl)cc3)ccc2O[C@@H](C)CCCCO[C@H]1CN(C)Cc1ccccc1 | -6 | 8 | -3 | 29 | 2
CN(C)CC#Cc1ccc([C@@H]2[C@@H](CO)N3CCCCN(C(=O)CN(C)C)C[C@@H]23)cc1 | -16 | 6 | 5 | 71* | 6
